# Laboratory results: ChEMBL document CHEMBL1926607 (J Med Chem, 2011)
# Activity calls are given as the source filed them. The calls are words filed in the database; no cut-off is given here.
# Target: T1, 5-hydroxytryptamine receptor 1A (Homo sapiens) (UniProt P08908)
# T1 sequence (whole entry): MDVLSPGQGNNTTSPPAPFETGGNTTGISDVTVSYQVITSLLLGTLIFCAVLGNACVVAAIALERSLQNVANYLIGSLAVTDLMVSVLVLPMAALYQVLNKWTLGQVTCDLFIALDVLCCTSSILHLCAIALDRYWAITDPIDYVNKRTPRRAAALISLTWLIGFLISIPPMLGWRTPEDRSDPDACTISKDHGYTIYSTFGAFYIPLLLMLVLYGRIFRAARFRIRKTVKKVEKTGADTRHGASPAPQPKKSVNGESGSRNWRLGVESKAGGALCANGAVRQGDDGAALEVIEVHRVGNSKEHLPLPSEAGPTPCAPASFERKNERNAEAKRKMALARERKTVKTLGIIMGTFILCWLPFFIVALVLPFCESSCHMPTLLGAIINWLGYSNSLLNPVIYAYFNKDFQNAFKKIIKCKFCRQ
# Assay: Agonist activity at human 5HT1A receptor expressed in human HeLa cells assessed as inhibition of forskolin-stimulated cAMP production pretreated 20 mins before forskolin challenge measured after 2 hrs by RIA relative to control
# Format: functional, cell-based
row,Structure (SMILES),Emax
1,O=C1C2CCCN2C(=O)N1CCCNCC1CCc2ccccc2O1 (configuration not stated),94.3%
2,O=C1CSC(=O)N1CCCCCCCCNCC1CCc2ccccc2O1 (configuration not stated),88.6%
3,O=C1C2CCCCN2C(=O)N1CCCCNCC1CCc2ccccc2O1 (configuration not stated),77.9%

# Tested on: not listed separately
# Assay: Neuroprotective activity in Wistar rat hippocampi primary neuronal cells assessed as protection against serum-deprivation induced cell death at 1 uM after 24 hrs by MTT assay
# Format: functional, Hippocampus, Primary neuron
# How it was run: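 Mixed neuron-glia cultures from E18 Wistar rat hippocampi (Neurobasal plus 10% FCS), used at 11 days in vitro. Medium replaced by saline to withdraw serum; cells held 24 h with compound. Cell survival measured by MTT reduction, expressed as % protection.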
row,Structure (SMILES),Activity
1,CCCN(CCC)C1CCc2cccc(O)c2C1 (configuration not stated) [8-OH-DPAT],44%

# Target: T2, 5-hydroxytryptamine receptor 3A (Rattus norvegicus, UniProt P35563)
# T2 sequence (P35563 whole entry): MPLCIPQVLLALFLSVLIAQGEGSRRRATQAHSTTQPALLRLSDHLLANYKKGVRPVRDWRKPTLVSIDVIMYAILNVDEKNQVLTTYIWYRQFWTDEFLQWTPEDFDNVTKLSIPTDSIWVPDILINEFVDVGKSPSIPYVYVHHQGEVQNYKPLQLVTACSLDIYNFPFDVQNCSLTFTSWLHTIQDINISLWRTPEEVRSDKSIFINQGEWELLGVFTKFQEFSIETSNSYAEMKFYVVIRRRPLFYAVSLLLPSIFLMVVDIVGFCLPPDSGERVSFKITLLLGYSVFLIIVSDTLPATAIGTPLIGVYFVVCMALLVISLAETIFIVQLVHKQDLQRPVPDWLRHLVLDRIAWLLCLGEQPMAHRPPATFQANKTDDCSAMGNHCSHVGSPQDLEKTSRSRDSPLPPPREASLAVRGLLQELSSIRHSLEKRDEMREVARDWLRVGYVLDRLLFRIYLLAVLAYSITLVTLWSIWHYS
# Assay: Displacement of [3H]-LY278584 from 5HT3 receptor in Sprague-Dawley albinus rat cerebral cortex membranes after 30 mins
# Format: cell membranes, Membrane
row,Structure (SMILES),Ki
1,Cl.O=C1C2CCCCN2C(=O)CN1CCCCNCC1CCc2ccccc2O1 (configuration not stated),> 1000 nM
2,Cl.O=C1C2CCCN2C(=O)N1CCCCNCCc1ccc2ccccc2c1 (configuration not stated),> 1000 nM
3,Cl.O=C1C2CCCN2C(=O)N1CCCCNCCc1cccc2ccccc12 (configuration not stated),> 1000 nM

# Target: 5-hydroxytryptamine receptor 2A (Rattus norvegicus, UniProt P14842)
# Assay: Displacement of [3H]ketanserin from 5HT2A receptor in Sprague-Dawley albinus rat frontal cortex membranes after 15 mins
# Format: cell membranes, Membrane
# How it was run: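 Rat frontal cortex membranes (male Sprague–Dawley, 180–200 g). Nonspecific binding was set with 1 μM cinanserin.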
# Sequence of 5-hydroxytryptamine receptor 2A (P14842 whole entry): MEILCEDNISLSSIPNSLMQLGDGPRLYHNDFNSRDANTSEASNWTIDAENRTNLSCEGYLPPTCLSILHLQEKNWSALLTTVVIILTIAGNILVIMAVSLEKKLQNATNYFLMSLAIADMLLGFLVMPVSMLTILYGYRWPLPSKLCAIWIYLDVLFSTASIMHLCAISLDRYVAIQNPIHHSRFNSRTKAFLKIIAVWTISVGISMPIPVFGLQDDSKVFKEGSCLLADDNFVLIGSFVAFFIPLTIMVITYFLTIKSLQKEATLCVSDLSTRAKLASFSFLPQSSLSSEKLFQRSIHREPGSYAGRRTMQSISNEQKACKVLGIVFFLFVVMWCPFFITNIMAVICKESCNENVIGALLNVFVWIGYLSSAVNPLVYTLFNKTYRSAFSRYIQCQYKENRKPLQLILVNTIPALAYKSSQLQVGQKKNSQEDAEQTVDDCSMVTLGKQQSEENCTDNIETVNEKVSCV
row,Structure (SMILES),Ki
1,Cl.O=C1C2CCCCN2C(=O)CN1CCCCNCC1CCc2ccccc2O1 (configuration not stated),> 1000 nM
2,O=C1C2CCCN2C(=O)N1Cc1ccc(CNCC2CCc3ccccc3O2)cc1 (configuration not stated),> 1000 nM
3,Cl.O=C1C2CCCN2C(=O)N1CCCCNCCc1cccc2ccccc12 (configuration not stated),> 1000 nM
4,O=C1C2CCCN2C(=O)N1CCCNCC1CCc2ccccc2O1 (configuration not stated),> 1000 nM
5,O=C1CSC(=O)N1CCCCCCCCNCC1CCc2ccccc2O1 (configuration not stated),> 1000 nM
6,O=C1C2CCCCN2C(=O)N1CCCCNCC1CCc2ccccc2O1 (configuration not stated),> 1000 nM

# Target: 5-hydroxytryptamine receptor 7 (Rattus norvegicus, UniProt P32305)
# Assay: Displacement of [3H]-5-CT from 5HT7 receptor in Sprague-Dawley albinus rat hyphalamic membranes after 120 mins
# Format: cell membranes, Membrane
# Sequence of 5-hydroxytryptamine receptor 7 (P32305 whole entry): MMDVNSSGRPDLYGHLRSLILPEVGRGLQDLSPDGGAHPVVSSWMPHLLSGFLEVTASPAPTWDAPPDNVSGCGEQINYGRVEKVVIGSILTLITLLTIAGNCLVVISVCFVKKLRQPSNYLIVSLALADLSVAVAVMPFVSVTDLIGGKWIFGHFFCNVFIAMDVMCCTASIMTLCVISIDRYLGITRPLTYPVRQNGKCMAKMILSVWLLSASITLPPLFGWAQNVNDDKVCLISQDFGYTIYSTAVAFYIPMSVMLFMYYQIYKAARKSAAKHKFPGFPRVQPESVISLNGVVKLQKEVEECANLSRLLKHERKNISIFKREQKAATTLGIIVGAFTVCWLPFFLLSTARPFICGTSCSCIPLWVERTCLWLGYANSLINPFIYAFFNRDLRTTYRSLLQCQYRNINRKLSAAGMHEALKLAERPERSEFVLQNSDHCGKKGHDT
row,Structure (SMILES),Ki
1,Cl.O=C1C2CCCCN2C(=O)CN1CCCCNCC1CCc2ccccc2O1 (configuration not stated),> 1000 nM
2,Cl.O=C1C2CCCN2C(=O)N1CCCCNCCc1cccc2ccccc12 (configuration not stated),> 1000 nM

# Target: T1, 5-hydroxytryptamine receptor 1A (Homo sapiens)
# Assay: Partial agonist activity at human 5HT1A receptor expressed in human HeLa cells assessed as inhibition of forskolin-stimulated cAMP production pretreated 20 mins before forskolin challenge measured after 2 hrs by RIA
# Format: functional, cell-based
# How it was run: (§1)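 HeLa cells stably expressing the h5-HT1AR, grown in DMEM with 2 mM glutamine, 1 mM pyruvate and 10% heat-inactivated FCS, and used after 2–3 days at about 7.5 × 10^4 cells/well. After a PBS wash, cells were incubated 10 min in PBS with 0.5 mM isobutylmethylxanthine and 10 μM forskolin, with or without compound. The reaction was stopped with ice-cold ethanol, extracted 2 h and lyophilized; cAMP was measured by RIA.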
row,Structure (SMILES),Activity
1,O=C1C2CCCCN2C(=O)N1CCCCNCC1CCc2ccccc2O1 (configuration not stated),Active

# Tested on: not listed separately
# Assay: Neuroprotective activity in Wistar rat hippocampi primary neuronal cells assessed as protection against glutamate-induced cell death at 1 uM treated 30 min before glutamate challenge measured after 22 hrs by MTT assay
# Format: functional, Hippocampus, Primary neuron
# How it was run: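 E18 fetal Wistar rat hippocampal neurons in neuron-enriched culture (Neurobasal, 2% B27, poly-L-lysine), used at 11 days in vitro. Compound added 30 min before 1 mM glutamate, exposure 22 h. Survival by MTT (mitochondrial dehydrogenase) read-out, reported as % protection.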
row,Structure (SMILES),Activity
1,CCCN(CCC)C1CCc2cccc(O)c2C1 (configuration not stated) [8-OH-DPAT],37%

# Tested on: not listed separately
# Assay: Neuroprotective activity in Wistar rat hippocampi primary neuronal cells assessed as protection against oxygen-glucose deprivation induced cell death at 1 uM after 18 hrs by MTT assay
# Format: functional, Hippocampus, Primary neuron
row,Structure (SMILES),Activity
1,CCCN(CCC)C1CCc2cccc(O)c2C1 (configuration not stated) [8-OH-DPAT],54%

# Target: T3, 5-hydroxytryptamine receptor 1A (Rattus norvegicus, UniProt P19327)
# T3 sequence (P19327 whole entry): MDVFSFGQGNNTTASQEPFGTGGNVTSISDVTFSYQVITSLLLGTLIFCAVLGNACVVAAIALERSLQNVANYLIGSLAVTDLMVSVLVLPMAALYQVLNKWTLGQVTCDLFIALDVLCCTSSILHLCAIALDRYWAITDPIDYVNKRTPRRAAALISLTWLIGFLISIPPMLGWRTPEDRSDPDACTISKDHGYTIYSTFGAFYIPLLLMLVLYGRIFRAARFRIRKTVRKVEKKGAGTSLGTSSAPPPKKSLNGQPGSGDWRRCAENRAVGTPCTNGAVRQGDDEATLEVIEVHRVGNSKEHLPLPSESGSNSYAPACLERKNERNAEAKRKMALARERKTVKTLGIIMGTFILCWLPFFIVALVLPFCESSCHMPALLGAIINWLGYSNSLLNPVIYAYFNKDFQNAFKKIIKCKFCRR
# Assay: Displacement of [3H]-8-OH-DPAT from 5-HT1A receptor in Sprague-Dawley albinus rat cerebral cortex membranes after 15 mins
# Format: cell membranes, Membrane
row,Structure (SMILES),Ki
1,Cl.O=C1C2CCCCN2C(=O)CN1CCCCNCC1CCc2ccccc2O1 (configuration not stated),34 nM
2,O=C1C2CCCN2C(=O)N1Cc1ccc(CNCC2CCc3ccccc3O2)cc1 (configuration not stated),28 nM
3,O=C1C2CCCN2C(=O)N1CCCNCC1CCc2ccccc2O1 (configuration not stated),8.2 nM
4,O=C1C2CCCCN2C(=O)N1CCCCNCC1CCc2ccccc2O1 (configuration not stated),2.4 nM

# Target: 5-hydroxytryptamine receptor 4 (Rattus norvegicus, UniProt Q62758)
# Assay: Displacement of [3H]GR113808 from 5HT4 receptor in Sprague-Dawley albinus rat striatal membranes after 30 mins by scintillation counting
# Format: cell membranes, Membrane
# Sequence of 5-hydroxytryptamine receptor 4 (Q62758 whole entry): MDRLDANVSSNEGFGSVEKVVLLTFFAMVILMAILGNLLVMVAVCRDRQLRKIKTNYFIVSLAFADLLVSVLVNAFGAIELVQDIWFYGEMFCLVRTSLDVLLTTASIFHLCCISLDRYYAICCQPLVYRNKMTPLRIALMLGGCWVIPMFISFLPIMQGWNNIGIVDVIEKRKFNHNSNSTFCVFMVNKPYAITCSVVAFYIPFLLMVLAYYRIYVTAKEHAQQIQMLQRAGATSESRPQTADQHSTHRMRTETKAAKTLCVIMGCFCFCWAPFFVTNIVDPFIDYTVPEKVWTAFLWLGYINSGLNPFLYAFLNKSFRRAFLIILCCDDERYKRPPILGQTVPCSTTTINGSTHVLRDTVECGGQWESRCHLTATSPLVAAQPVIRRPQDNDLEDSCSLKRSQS
row,Structure (SMILES),Ki
1,Cl.O=C1C2CCCCN2C(=O)CN1CCCCNCC1CCc2ccccc2O1 (configuration not stated),> 1000 nM
2,Cl.O=C1C2CCCN2C(=O)N1CCCCNCCc1cccc2ccccc12 (configuration not stated),> 1000 nM

# Target: T4, Adrenergic receptor alpha-1 (Rattus norvegicus, UniProt P15823+P23944+P43140)
# T4 sequence (P15823 whole entry): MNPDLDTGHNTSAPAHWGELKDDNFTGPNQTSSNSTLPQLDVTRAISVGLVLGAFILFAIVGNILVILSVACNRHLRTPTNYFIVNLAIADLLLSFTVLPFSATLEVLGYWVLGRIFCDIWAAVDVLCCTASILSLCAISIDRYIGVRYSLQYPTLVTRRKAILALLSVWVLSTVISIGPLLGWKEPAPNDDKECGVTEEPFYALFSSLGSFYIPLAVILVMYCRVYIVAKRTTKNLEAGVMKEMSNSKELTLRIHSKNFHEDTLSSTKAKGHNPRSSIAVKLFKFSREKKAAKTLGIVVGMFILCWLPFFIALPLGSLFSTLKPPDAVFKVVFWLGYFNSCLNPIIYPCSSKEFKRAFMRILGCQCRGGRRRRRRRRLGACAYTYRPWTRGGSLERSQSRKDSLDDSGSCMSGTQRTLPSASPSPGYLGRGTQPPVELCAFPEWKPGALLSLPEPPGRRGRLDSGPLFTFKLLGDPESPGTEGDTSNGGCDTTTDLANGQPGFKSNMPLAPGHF
# T4 sequence (P23944 whole entry): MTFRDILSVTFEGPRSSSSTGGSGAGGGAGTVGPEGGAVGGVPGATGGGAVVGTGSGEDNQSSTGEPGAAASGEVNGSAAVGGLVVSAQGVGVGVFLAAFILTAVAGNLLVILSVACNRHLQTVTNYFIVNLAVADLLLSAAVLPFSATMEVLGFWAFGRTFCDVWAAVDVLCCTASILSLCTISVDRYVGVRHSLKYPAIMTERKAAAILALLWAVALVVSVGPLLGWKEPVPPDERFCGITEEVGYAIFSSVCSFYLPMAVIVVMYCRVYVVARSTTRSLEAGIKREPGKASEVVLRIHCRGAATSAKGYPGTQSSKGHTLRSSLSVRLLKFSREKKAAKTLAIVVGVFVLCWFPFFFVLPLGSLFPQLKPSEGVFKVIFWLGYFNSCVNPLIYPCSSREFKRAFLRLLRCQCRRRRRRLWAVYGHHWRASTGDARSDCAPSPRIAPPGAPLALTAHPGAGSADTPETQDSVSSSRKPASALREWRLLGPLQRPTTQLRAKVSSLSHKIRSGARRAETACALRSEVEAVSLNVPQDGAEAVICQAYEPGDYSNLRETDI
# T4 sequence (P43140 whole entry): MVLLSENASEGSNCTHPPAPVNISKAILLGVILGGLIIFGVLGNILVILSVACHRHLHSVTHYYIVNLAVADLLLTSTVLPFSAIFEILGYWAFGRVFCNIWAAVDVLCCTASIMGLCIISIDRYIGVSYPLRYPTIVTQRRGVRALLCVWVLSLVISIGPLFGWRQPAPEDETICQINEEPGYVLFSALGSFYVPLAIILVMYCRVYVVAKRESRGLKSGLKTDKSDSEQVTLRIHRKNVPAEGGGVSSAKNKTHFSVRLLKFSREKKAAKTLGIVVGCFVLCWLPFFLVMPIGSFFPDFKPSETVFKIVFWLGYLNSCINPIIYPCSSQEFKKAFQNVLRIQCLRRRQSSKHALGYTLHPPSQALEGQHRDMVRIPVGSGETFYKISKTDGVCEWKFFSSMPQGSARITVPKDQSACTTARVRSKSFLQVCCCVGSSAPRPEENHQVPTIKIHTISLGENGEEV
# Assay: Displacement of [3H]prazosin from alpha1 adrenoceptor in Sprague-Dawley albinus rat cerebral cortex membranes after 30 mins
# Format: cell membranes, Membrane
# How it was run: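 Rat cerebral cortex membranes (about 250 μg protein; male Sprague–Dawley, 180–200 g) in 50 mM Tris-HCl with 10 mM MgCl2, pH 7.4. Incubation was 30 min at 25 °C with 0.2 nM [3H]prazosin and six competitor concentrations. Nonspecific binding was set with 10 μM phentolamine.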
row,Structure (SMILES),Ki
1,Cl.O=C1C2CCCCN2C(=O)CN1CCCCNCC1CCc2ccccc2O1 (configuration not stated),67 nM
2,Cl.O=C1C2CCCN2C(=O)N1CCCCNCCc1ccc2ccccc2c1 (configuration not stated),99 nM
3,Cl.O=C1C2CCCN2C(=O)N1CCCCNCCc1cccc2ccccc12 (configuration not stated),> 1000 nM

# Target: T5, 5-hydroxytryptamine receptor 1A (Homo sapiens, UniProt P08908)
# T5 sequence (P08908 whole entry): T1 sequence (whole entry)
# Assay: Agonist activity at human 5HT1A receptor expressed in human HeLa cells assessed as inhibition of forskolin-stimulated cAMP production […] measured after 2 hrs by RIA
# Format: functional, cell-based
# How it was run: as §1
row,Structure (SMILES),EC50
1,O=C1C2CCCN2C(=O)N1CCCNCC1CCc2ccccc2O1 (configuration not stated),23.3 nM
2,O=C1CSC(=O)N1CCCCCCCCNCC1CCc2ccccc2O1 (configuration not stated),25.9 nM

# Target: D(2) dopamine receptor (Rattus norvegicus, UniProt P61169)
# Assay: Displacement of [3H]spiperone from dopamine D2 receptor in Sprague-Dawley albinus rat striatal membranes after 15 mins
# Format: cell membranes, Membrane
# Sequence of D(2) dopamine receptor (P61169 whole entry): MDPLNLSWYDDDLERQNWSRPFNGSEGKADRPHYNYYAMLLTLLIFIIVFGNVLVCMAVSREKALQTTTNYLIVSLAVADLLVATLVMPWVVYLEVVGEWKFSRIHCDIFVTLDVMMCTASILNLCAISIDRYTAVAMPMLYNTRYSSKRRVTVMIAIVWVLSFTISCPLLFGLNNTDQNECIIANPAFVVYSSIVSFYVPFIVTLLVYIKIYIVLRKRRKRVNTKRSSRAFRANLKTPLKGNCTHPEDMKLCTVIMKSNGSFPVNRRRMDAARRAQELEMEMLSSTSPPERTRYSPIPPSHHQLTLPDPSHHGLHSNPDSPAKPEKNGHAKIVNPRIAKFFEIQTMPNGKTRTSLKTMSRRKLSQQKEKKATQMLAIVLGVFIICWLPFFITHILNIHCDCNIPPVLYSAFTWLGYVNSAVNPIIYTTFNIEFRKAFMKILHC
row,Structure (SMILES),Ki
1,Cl.O=C1C2CCCCN2C(=O)CN1CCCCNCC1CCc2ccccc2O1 (configuration not stated),> 1000 nM
2,Cl.O=C1C2CCCN2C(=O)N1CCCCNCCc1ccc2ccccc2c1 (configuration not stated),> 1000 nM
3,Cl.O=C1C2CCCN2C(=O)N1CCCCNCCc1cccc2ccccc12 (configuration not stated),> 1000 nM
